Data set [1] can be described thus: Drug level in mouse blood at 50 mg/kg, po after 30 mins by microbiological assay. Further details: dose 50 mg/kg, route oral. The following applies: read-out: Drug uptake. Type of data set: ADME, organism-based. The essentials:
(§1)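 Mice given a single 50 mg/kg dose by the route in the line. Groups of five killed at each time point and blood taken from the cut axilla, heparinized and stored at 4 °C. Blood assayed the same day by large-plate microbiological assay with Sarcina lutea NCTC 8340, overnight at 30 °C. Standards made in mouse blood, with pH 7.2 phosphate-buffered saline as diluent.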

Data set [2] relates to Staphylococcus aureus. Nature of the data set: Antibacterial activity against beta-lactamase producing benzylpenicillin-resistant Staphylococcus aureus Russell after 18 hrs by serial dilution method. The format is functional. The essentials:
(§2)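 MICs by serial dilution on nutrient agar. Inoculum 0.001 mL of undiluted overnight broth culture. Plates incubated 18 h at 37 °C before reading. The S. aureus Russell strain produces β-lactamase and resists benzylpenicillin.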

Data set [3] is described as follows: Drug level in mouse blood at 50 mg/kg, sc after 4 hrs by microbiological assay. The following applies: read-out: Drug uptake. More on the design: dose 50 mg/kg, route subcutaneous. Type of data set: ADME, organism-based. The essentials:
as §1

A short description of data set [4]: Drug level in mouse blood at 50 mg/kg, sc after 10 mins by microbiological assay. Type of data set: ADME, organism-based. More on the design: dose 50 mg/kg, route subcutaneous. The following applies: read-out: Drug uptake. The method in brief:
as §1

Data set [5] deals with Escherichia coli. The data set can be described thus: Antibacterial activity against Escherichia coli after 18 hrs by serial dilution method. Type of data set: functional. The method in brief:
(§3)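 MICs by serial dilution on nutrient agar. Inoculum 0.001 mL of undiluted overnight broth culture. Plates incubated at 37 °C for 18 h before reading.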

Data set [6] is described as follows: Drug level in mouse blood at 50 mg/kg, po after 10 mins by microbiological assay. The following applies: read-out: Drug uptake. Type of data set: ADME, organism-based. More on the design: dose 50 mg/kg, route oral. The method in brief:
as §1

Data set [7] has as its system Salmonella typhi. Nature of the data set: Antibacterial activity against Salmonella typhi after 18 hrs by serial dilution method. The format is functional, Salmonella enterica subsp. enterica serovar Typhi. Particulars: Salmonella enterica. The method in brief:
as §2

Data set [8] can be described thus: Drug level in mouse blood at 50 mg/kg, po after 20 mins by microbiological assay. The format is ADME, organism-based. More on the design: dose 50 mg/kg, route oral. Particulars: read-out: Drug uptake. The essentials:
as §1

A short description of data set [9]: Drug level in mouse blood at 50 mg/kg, sc after 20 mins by microbiological assay. The format is ADME, organism-based. Further details: dose 50 mg/kg, route subcutaneous. The following applies: read-out: Drug uptake. The method in brief:
as §1

In data set [10] the test system is Shigella sonnei. The data set can be described thus: Antibacterial activity against Shigella sonnei after 18 hrs by serial dilution method. The format is functional. The essentials: as §3
A short description of data set [11]: Drug level in mouse blood at 50 mg/kg, sc after 30 mins by microbiological assay. Type of data set: ADME, organism-based. More on the design: dose 50 mg/kg, route subcutaneous. The following applies: read-out: Drug uptake. The method in brief: as §1
The nature of data set [12]: Drug level in mouse blood at 50 mg/kg, po after 1 hr by microbiological assay. The format is ADME, organism-based. Further details: dose 50 mg/kg, route oral. Particulars: read-out: Drug uptake. The method in brief:
as §1

Data set [13] relates to Staphylococcus aureus. The data set can be described thus: Antibacterial activity against Staphylococcus aureus Oxford after 18 hrs by serial dilution method. The format is functional. The method in brief:
as §3

Data set [14] is described as follows: Drug level in mouse blood at 50 mg/kg, sc after 2 hrs by microbiological assay. Type of data set: ADME, organism-based. More on the design: dose 50 mg/kg, route subcutaneous. Particulars: read-out: Drug uptake. The method in brief: as §1
A short description of data set [15]: Drug level in mouse blood at 50 mg/kg, po after 4 hrs by microbiological assay. The format is ADME, organism-based. More on the design: dose 50 mg/kg, route oral. Particulars: read-out: Drug uptake. The essentials:
as §1

Data set [16] is described as follows: Drug level in mouse blood at 50 mg/kg, sc after 1 hr by microbiological assay. Type of data set: ADME, organism-based. Further details: dose 50 mg/kg, route subcutaneous. Particulars: read-out: Drug uptake. The method in brief:
as §1

Data set [17] relates to Klebsiella aerogenes. The data set can be described thus: Antibacterial activity against Klebsiella aerogenes after 18 hrs by serial dilution method. The format is functional. The essentials:
as §3

Data set [18] can be described thus: Drug level in mouse blood at 50 mg/kg, po after 2 hrs by microbiological assay. The format is ADME, organism-based. Further details: dose 50 mg/kg, route oral. The following applies: read-out: Drug uptake. The essentials: as §1
Data set [19] concerns Proteus mirabilis. Nature of the data set: Antibacterial activity against Proteus mirabilis after 18 hrs by serial dilution method. The format is functional. The essentials:
as §3

Data set [20] in a line: Drug level in mouse blood at 50 mg/kg, iv after 4 hrs by microbiological assay. The following applies: read-out: Drug uptake. Further details: dose 50 mg/kg, route intravenous. The format is ADME, organism-based. The essentials: as §1
The nature of data set [21]: Drug level in mouse blood at 50 mg/kg, iv after 1 hr by microbiological assay. Type of data set: ADME, organism-based. Further details: dose 50 mg/kg, route intravenous. Particulars: read-out: Drug uptake. The essentials:
as §1

Data set [22] is described as follows: Drug level in mouse blood at 50 mg/kg, iv after 30 mins by microbiological assay. Type of data set: ADME, organism-based. The following applies: read-out: Drug uptake. Further details: dose 50 mg/kg, route intravenous. The essentials:
as §1

Data set [23] can be described thus: Drug level in mouse blood at 50 mg/kg, iv after 2 hrs by microbiological assay. Particulars: read-out: Drug uptake. Type of data set: ADME, organism-based. More on the design: dose 50 mg/kg, route intravenous. The method in brief: as §1
A short description of data set [24]: Drug level in mouse blood at 50 mg/kg, iv after 20 mins by microbiological assay. The format is ADME, organism-based. More on the design: dose 50 mg/kg, route intravenous. Particulars: read-out: Drug uptake. The essentials:
as §1

Data set [25] in a line: Drug level in mouse blood at 50 mg/kg, iv after 10 mins by microbiological assay. Further details: dose 50 mg/kg, route intravenous. The format is ADME, organism-based. The following applies: read-out: Drug uptake. The method in brief:
as §1

Molecules are shown by their SMILES. Converted amounts (≈) assume the structure as drawn.

By MIC is commonly meant the smallest concentration in the dilution series that meets the test's criterion for growth inhibition. In the case of `N[C@@H](C(=O)N[C@@H]1C(=O)N2C(C(=O)O)=C(Cc3cncc(C(=O)O)c3)CS[C@H]12)c1ccccc1`, the concentration at 0.5 h in data set [1] is 1700 ng/mL; in data set [11] it was 35800 ng/mL. For the same compound, the MIC in data set [2] was 12.5 µg/mL (≈ 26.7 µM); in data set [5], 12.5 µg/mL (≈ 26.7 µM); in data set [7], 2.5 µg/mL (≈ 5.34 µM); in data set [10] it was 12.5 µg/mL (≈ 26.7 µM); in [13] it was 1.25 µg/mL (≈ 2.67 µM); in data set [17] it was 1.25 µg/mL (≈ 2.67 µM). The same compound gave an MIC in data set [19] of 1.25 µg/mL (≈ 2.67 µM). Besides, the concentration at 4 h in data set [3] and in data set [15] was below 400 ng/mL throughout. In addition, the concentration at 10 min in [4] came to 70400 ng/mL; in [6] it was 550 ng/mL. Further, the concentration at 20 min in [8] amounted to 850 ng/mL; in data set [9] it was 54000 ng/mL. Also, the figures for the concentration at 1 h in data set [12] and in data set [16] were 1500 ng/mL and 12200 ng/mL, respectively. For the same compound, the concentration at 2 h in data set [14] came out at 2000 ng/mL; in data set [18], 600 ng/mL.

In the case of `N[C@@H](C(=O)N[C@@H]1C(=O)N2C(C(=O)O)=C(CC3CCCCO3)CS[C@H]12)c1ccccc1` (stereo partly specified), the minimal inhibitory concentration (MIC) in data set [2] is 5 µg/mL (≈ 11.6 µM); in data set [5] it was above 50 µg/mL; in data set [7], 25 µg/mL (≈ 57.9 µM); in data set [10] it was 25 µg/mL (≈ 57.9 µM); in data set [13] it was 5 µg/mL (≈ 11.6 µM); in [17], 10 µg/mL (≈ 23.2 µM). The MIC in data set [19] was above 50 µg/mL.

Take `CC(=O)OCCC1=C(C(=O)O)N2C(=O)[C@@H](NC(=O)[C@H](N)c3ccccc3)[C@H]2SC1`: the MIC was 10 µg/mL (≈ 23.8 µM) in data set [2]; above 50 µg/mL in [5]; 25 µg/mL (≈ 59.6 µM) in [7]; 50 µg/mL (≈ 119 µM) in [10]; 0.5 µg/mL (≈ 1.19 µM) in data set [13]; 25 µg/mL (≈ 59.6 µM) in data set [17]. For the same compound, the MIC in data set [19] was above 50 µg/mL.

For the compound `CN(C)S(=O)(=O)c1ccc(CC2=C(C(=O)O)N3C(=O)[C@@H](NC(=O)[C@H](N)c4ccccc4)[C@H]3SC2)cc1`, the MIC came to 500 µg/mL (≈ 942 µM) in [2]; 25 µg/mL (≈ 47.1 µM) in data set [5]; 25 µg/mL (≈ 47.1 µM) in data set [7]; 25 µg/mL (≈ 47.1 µM) in [10]; 0.5 µg/mL (≈ 0.942 µM) in [13]; 50 µg/mL (≈ 94.2 µM) in [17]. In [19], this compound registered an MIC of 125 µg/mL (≈ 236 µM).

As to `O=C(Cc1cccs1)N[C@@H]1C(=O)N2C(C(=O)[O-])=C(C[n+]3ccccc3)CS[C@H]12` [CEPHALORIDINE], the concentration at 4 h in data set [20] was below 50 ng/mL; in data set [3], below 200 ng/mL. The concentration at 1 h in data set [21] was 2900 ng/mL; in data set [16], 5600 ng/mL. For the same compound, the concentration at 0.5 h in data set [22] came out at 14300 ng/mL; in data set [11], 18500 ng/mL. The concentration at 10 min turned out to be 32800 ng/mL in [4] and 48800 ng/mL in [25]. Also, the concentration at 2 h in [23] was 320 ng/mL; in data set [14], 710 ng/mL. Further, the values for the concentration at 20 min in [24] and in data set [9] were 23200 ng/mL and 24400 ng/mL, respectively.

Consider `COC(=O)CC1=C(C(=O)O)N2C(=O)[C@@H](NC(=O)[C@H](N)c3ccccc3)[C@H]2SC1`, for which the MIC stood at 16 µg/mL (≈ 39.5 µM) in data set [2]; 31 µg/mL (≈ 76.5 µM) in data set [5]; 8 µg/mL (≈ 19.7 µM) in data set [7]; 16 µg/mL (≈ 39.5 µM) in data set [10]; 0.5 µg/mL (≈ 1.23 µM) in [13]; 63 µg/mL (≈ 155 µM) in data set [17]. Moreover, the MIC in [19] amounted to 63 µg/mL (≈ 155 µM).

For `Cc1ccncc1CC1=C(C(=O)O)N2C(=O)[C@@H](NC(=O)[C@H](N)c3ccccc3)[C@H]2SC1`, the MIC in data set [2] is 12.5 µg/mL (≈ 28.5 µM); in [5] it was 12.5 µg/mL (≈ 28.5 µM); in data set [7], 5 µg/mL (≈ 11.4 µM); in data set [10], 12.5 µg/mL (≈ 28.5 µM); in data set [13], 0.12 µg/mL (≈ 0.274 µM); in [17], 12.5 µg/mL (≈ 28.5 µM). In data set [19], this compound showed a minimal inhibitory concentration (MIC) of 25 µg/mL (≈ 57 µM).

For the origin of these results see ChEMBL document CHEMBL3244187, “Structure--activity relationships in cephalosporins prepared from penicillins. 2. Analogues of cephalexin substituted in the 3-methyl group” (J Med Chem, 1977).
